These results are taken from ChEMBL document CHEMBL1255453, “Affinity of ceftaroline and other beta-lactams for penicillin-binding proteins from Staphylococcus aureus and Streptococcus pneumoniae” (Antimicrob Agents Chemother, 2010).

One may read the IC50 as the midpoint of a concentration-inhibition curve.

Molecules are shown by their SMILES. Values after ≈ are worked out from the molar mass of the structure shown.

The target of test [1] is T1, Penicillin-binding protein 2B (Streptococcus pneumoniae serotype 4 (strain ATCC BAA-334 / TIGR4), UniProt P0A3M5).
T1 sequence (P0A3M5 whole entry): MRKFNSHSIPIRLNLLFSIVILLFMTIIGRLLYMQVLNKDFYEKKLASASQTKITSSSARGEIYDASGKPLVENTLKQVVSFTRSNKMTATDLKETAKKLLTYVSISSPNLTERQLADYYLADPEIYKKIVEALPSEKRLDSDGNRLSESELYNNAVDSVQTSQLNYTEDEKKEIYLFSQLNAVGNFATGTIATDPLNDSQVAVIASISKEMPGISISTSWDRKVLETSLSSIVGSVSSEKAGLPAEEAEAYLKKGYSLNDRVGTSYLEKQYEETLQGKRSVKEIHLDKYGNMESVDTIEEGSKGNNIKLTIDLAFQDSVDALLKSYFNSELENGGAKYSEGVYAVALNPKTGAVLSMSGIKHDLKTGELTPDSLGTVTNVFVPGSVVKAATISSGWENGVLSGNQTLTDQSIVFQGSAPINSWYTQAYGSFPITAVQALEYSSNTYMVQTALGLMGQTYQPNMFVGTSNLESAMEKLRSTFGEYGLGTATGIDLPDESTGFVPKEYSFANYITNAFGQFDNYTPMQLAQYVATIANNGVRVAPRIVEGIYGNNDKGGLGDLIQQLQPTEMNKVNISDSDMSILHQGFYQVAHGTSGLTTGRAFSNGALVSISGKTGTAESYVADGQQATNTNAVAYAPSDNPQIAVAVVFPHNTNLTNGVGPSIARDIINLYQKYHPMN
The experiment in a line: Binding affinity to penicillin-resistant Streptococcus pneumoniae 2527 PBP2B by competitive binding assay. In a few lines:
(§1)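 Whole pneumococcal cells were grown to OD600 0.3 in Todd-Hewitt broth plus 0.5% yeast extract, then resuspended in 50 mM NaPO4, pH 7.0. Cells at 10^8 to 5 × 10^8 CFU/ml were exposed to β-lactam for 10 min at 37°C, alongside a reference without drug. They were then labeled with 10 μg/ml Bocillin FL for 15 min at 37°C. Proteins were resolved by SDS-PAGE and fluorescence read at 520 nm. IC50 was taken as 50% inhibition of Bocillin FL binding, from 2 experiments.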

The nature of test [2]: Binding affinity to penicillin-resistant Streptococcus pneumoniae 24 PBP3 by competitive binding assay. In a few lines:
as §1

The nature of test [3]: Binding affinity to penicillin-resistant Streptococcus pneumoniae 24 PBP1B by competitive binding assay. The essentials: (§2)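 Whole pneumococcal cells grown to OD600 0.3 in Todd-Hewitt broth with 0.5% yeast extract, resuspended in 50 mM NaPO4 pH 7.0. Cells (10^8–5 × 10^8 CFU/ml) incubated with β-lactam 10 min at 37°C, then Bocillin FL 10 μg/ml, 15 min at 37°C. SDS-PAGE, 520 nm fluorescence; IC50 = 50% inhibition of Bocillin FL binding; 2 experiments.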

A short description of test [4]: Binding affinity to penicillin-resistant Streptococcus pneumoniae 24 PBP2A by competitive binding assay. In a few lines: as §2
Test [5] addresses T2, Penicillin-binding protein 1A (Streptococcus pneumoniae serotype 4 (strain ATCC BAA-334 / TIGR4), UniProt Q04707).
T2 sequence (Q04707 whole entry): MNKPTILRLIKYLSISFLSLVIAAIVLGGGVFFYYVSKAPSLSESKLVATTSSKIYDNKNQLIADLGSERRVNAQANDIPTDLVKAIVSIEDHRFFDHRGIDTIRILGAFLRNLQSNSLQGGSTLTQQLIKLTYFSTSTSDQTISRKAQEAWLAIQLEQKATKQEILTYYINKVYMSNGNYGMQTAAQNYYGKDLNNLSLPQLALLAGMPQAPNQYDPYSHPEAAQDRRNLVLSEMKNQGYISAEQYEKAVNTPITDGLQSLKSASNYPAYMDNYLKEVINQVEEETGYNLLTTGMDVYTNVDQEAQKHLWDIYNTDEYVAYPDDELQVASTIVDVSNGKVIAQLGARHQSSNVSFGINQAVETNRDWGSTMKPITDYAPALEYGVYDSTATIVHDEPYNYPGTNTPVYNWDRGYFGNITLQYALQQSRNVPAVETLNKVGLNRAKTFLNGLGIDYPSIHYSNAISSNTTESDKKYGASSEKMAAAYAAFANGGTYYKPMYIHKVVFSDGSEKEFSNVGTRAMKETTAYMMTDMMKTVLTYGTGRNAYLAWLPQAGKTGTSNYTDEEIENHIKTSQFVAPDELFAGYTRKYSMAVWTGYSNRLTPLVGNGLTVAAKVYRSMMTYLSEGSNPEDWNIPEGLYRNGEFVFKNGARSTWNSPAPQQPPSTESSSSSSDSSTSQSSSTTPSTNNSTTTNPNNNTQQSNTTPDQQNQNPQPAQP
Briefly: Binding affinity to penicillin-resistant Streptococcus pneumoniae 24 PBP1A by competitive binding assay. In a few lines:
as §2

The nature of test [6]: Binding affinity to against penicillin-susceptible Streptococcus pneumoniae 1076 PBP2A by competitive binding assay. In a few lines: as §2
The target in test [7] is T2, Penicillin-binding protein 1A. The experiment in a line: Binding affinity to penicillin-resistant Streptococcus pneumoniae 2527 PBP1A by competitive binding assay. In a few lines:
as §1

The nature of test [8]: Binding affinity to penicillin-resistant Streptococcus pneumoniae 3413 PBP3 by competitive binding assay. In a few lines:
as §1

Test [9] can be described thus: Binding affinity to against penicillin-susceptible Streptococcus pneumoniae 1076 PBP1B by competitive binding assay. The essentials:
as §2

Test [10] addresses T3, Penicillin-binding protein 2x (Streptococcus pneumoniae serotype 4 (strain ATCC BAA-334 / TIGR4), UniProt P14677). The experiment in a line: Binding affinity to penicillin-resistant Streptococcus pneumoniae 3413 PBP2X by competitive binding assay. In a few lines: as §1
Test [11] has as its target T2, Penicillin-binding protein 1A. The experiment in a line: Binding affinity to penicillin-resistant Streptococcus pneumoniae 3413 PBP1A by competitive binding assay. In a few lines: as §1
Test [12] addresses T3, Penicillin-binding protein 2x. The experiment in a line: Binding affinity to penicillin-resistant Streptococcus pneumoniae 24 PBP2X by competitive binding assay. The essentials: as §1

T3 sequence (P14677 whole entry, looked up): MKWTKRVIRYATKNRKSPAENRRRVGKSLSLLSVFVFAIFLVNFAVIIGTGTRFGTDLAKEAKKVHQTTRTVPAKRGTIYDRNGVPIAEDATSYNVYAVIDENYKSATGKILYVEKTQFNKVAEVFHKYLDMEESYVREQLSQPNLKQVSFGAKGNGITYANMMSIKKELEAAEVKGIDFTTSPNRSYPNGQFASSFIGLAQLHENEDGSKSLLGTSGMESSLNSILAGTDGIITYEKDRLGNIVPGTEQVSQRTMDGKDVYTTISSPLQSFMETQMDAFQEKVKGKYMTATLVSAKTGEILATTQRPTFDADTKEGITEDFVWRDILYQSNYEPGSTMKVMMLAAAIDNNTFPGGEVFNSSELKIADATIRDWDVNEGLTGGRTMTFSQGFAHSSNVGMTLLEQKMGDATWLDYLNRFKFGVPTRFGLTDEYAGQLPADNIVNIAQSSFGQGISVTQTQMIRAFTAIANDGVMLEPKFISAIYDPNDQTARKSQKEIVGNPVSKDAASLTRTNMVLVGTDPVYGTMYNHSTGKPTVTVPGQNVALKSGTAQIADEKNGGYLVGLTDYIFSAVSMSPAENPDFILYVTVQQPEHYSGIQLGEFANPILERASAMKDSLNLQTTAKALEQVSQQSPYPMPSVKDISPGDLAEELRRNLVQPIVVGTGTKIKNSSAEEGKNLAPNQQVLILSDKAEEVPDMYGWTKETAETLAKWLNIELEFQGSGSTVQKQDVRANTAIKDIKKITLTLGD

On to `CO/N=C(\C(=O)N[C@@H]1C(=O)N2C(C(=O)O)=C(COC(C)=O)CS[C@H]12)c1csc(N)n1` [CEFOTAXIME], for which the IC50 in [1] was 8.78 µM; in [2], 0.1 µg/mL (≈ 0.22 µM); in test [3] it was 8 µg/mL (≈ 17.6 µM); in test [4], 0.5 µg/mL (≈ 1.1 µM); in [5], 0.274 µM; in test [6], 0.25 µg/mL (≈ 0.549 µM). In addition, the IC50 in test [7] is 0.549 µM; in test [8], 0.1 µg/mL (≈ 0.22 µM); in [9], 0.25 µg/mL (≈ 0.549 µM); in [10], 8.78 µM; in test [11], 0.549 µM; in test [12], 2.2 µM.
As for `CO/N=C(\C(=O)N[C@@H]1C(=O)N2C(C(=O)O)=C(CSc3nc(=O)c(O)nn3C)CS[C@H]12)c1csc(N)n1` [CEFTRIAXONE], the IC50 in [1] was 7.21 µM; in test [2], 0.25 µg/mL (≈ 0.451 µM); in test [3], 1 µg/mL (≈ 1.8 µM); in test [4], 1 µg/mL (≈ 1.8 µM); in test [5] it was 0.451 µM; in [6] it was 0.25 µg/mL (≈ 0.451 µM). The IC50 is 0.451 µM in test [7]; 0.25 µg/mL (≈ 0.451 µM) in test [8]; 0.1 µg/mL (≈ 0.18 µM) in [9]; 7.21 µM in [10]; 0.451 µM in test [11]; 1.8 µM in [12].
